Common to all, as to type: functional, cell-based
Test [1] deals with Insulin receptor (Homo sapiens) (UniProt P06213). Description: Increase in insulin-induced IRbeta phosphorylation in human HepG2 cells after 1 hr at 20 nM. Summed up: (§1)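 HepG2 (MEM, 2 mM L-glutamine, 1 mM pyruvate, 10% FBS, 5% CO2) grown to 60-80% confluence, serum-starved 5 h, exposed 1 h to prodrug (0, 5, 20, 100 nM), then 100 nM insulin or none for 5 min. Lysates run on SDS-PAGE, blotted with anti-phospho-IRβ (pY1162/1163) and anti-phospho-ERK1/2, β-actin loading control; bands quantified densitometrically as fold over insulin-only.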
Insulin receptor (Homo sapiens), sequence (P06213 28-758 limits assumed): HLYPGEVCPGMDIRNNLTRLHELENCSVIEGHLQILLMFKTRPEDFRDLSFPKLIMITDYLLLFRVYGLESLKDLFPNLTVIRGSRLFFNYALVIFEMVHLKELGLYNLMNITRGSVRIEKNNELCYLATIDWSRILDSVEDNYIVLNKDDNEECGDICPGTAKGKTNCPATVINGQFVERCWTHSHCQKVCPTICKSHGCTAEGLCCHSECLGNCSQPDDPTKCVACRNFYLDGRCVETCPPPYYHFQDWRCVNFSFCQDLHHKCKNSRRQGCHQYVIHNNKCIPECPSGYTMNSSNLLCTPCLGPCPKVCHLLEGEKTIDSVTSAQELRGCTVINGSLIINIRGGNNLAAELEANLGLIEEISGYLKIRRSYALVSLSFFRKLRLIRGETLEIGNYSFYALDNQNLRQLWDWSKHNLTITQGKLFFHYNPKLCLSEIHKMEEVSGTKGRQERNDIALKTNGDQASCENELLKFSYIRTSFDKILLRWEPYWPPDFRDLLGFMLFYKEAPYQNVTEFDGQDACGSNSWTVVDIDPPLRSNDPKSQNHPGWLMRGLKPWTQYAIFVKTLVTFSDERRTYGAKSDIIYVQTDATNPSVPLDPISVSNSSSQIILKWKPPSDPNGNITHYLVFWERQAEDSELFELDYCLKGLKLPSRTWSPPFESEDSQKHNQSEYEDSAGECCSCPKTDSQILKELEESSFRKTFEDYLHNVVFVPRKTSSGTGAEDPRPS
Insulin receptor (Homo sapiens), sequence (P06213 763-1382 limits assumed): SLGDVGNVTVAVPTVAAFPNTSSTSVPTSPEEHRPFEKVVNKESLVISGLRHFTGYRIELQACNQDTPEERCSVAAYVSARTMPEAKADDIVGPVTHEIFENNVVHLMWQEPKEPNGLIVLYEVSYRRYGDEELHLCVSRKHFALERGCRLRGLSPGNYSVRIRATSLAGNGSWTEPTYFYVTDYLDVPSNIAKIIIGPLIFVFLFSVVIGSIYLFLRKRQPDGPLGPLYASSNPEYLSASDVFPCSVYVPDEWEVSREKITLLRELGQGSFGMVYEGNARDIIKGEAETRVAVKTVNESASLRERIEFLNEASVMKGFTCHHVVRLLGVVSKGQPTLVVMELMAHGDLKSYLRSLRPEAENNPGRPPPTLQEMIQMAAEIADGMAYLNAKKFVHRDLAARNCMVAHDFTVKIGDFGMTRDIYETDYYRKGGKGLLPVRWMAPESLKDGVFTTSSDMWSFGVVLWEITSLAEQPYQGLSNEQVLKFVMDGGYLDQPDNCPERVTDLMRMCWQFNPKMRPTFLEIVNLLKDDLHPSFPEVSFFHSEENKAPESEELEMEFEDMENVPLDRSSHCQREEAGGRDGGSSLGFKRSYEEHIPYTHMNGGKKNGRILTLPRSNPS

Test [2] shares this target. Description: Increase in insulin-induced IRbeta phosphorylation in HepG2 cells after 2 hrs at 20 nM.
Test [3] has the same target. Description: Increase in insulin-induced IRbeta phosphorylation in HepG2 cells after 60 mins at 20 nM. Summed up:
(§2)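 Time course in subconfluent HepG2 cells. Preincubation with 20 nM prodrug for various periods (5, 20, 60 min), then 5 min with or without 100 nM insulin. Lysates resolved by SDS-PAGE, transferred to nitrocellulose and probed for phospho-IRβ and phospho-ERK1/2. Result expressed as increase in insulin-induced phosphorylation.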

Test [4] has the same target. Description: Increase in insulin-induced IRbeta phosphorylation in human HepG2 cells after 1 hr at 100 nM. Summed up: as §1
Test [5] shares this target. As to the kind of experiment: Increase in insulin-induced IRbeta phosphorylation in HepG2 cells after 20 mins at 20 nM. Summed up:
as §2

Test [6] has the same target. As to the kind of experiment: Increase in insulin-induced ERK phosphorylation in HepG2 cells after 20 mins at 20 nM.
Test [7] shares this target. As to the kind of experiment: Increase in insulin-induced IRbeta phosphorylation in HepG2 cells after 5 mins at 20 nM. Summed up: as §2
Test [8] shares this target. Description: Increase in insulin-induced ERK phosphorylation in human HepG2 cells after 1 hr at 100 nM. Summed up:
as §1

Test [9] shares this target. Description: Increase in insulin-induced ERK phosphorylation in human HepG2 cells after 1 hr at 20 nM. Summed up: as §1
Test [10] shares this target. As to the kind of experiment: Increase in insulin-induced ERK phosphorylation in HepG2 cells after 60 mins at 20 nM. An outline of the steps: as §2

As for `CN(CCCCCl)P(=O)(OCc1ccc([N+](=O)[O-])o1)C(F)(F)c1ccc(CC(=O)N[C@@H](CC(=O)O)C(=O)N[C@@H](Cc2ccc(C(F)(F)P(=O)(OCc3ccc([N+](=O)[O-])o3)N(C)CCCCCl)cc2)C(N)=O)cc1` (stereo not given in full), the Activity in [1] is 1.9; in [2], 2.1; in test [3], 2; in test [4], 2.1; in test [5], 1.7; in test [6], 25%. Also, the Activity in [7] worked out at 35%; in test [8] it was 1.6; in test [9], 1.3; in test [10], 50%.

These data come from ChEMBL document CHEMBL1141375, “Synthesis and cell-based activity of a potent and selective protein tyrosine phosphatase 1B inhibitor prodrug” (J Med Chem, 2007).
